Data on 1 molecule can be found in PMC5014453 (Molecular Therapy. Nucleic Acids, 2016).

Assay [1] has as its system HBV proteins in HepG2.2.15 cells. The assay is described as follows: Western blot of intracellular HBV proteins in HepG2.2.15 cells. It is filed as cell-based, Hepatitis B virus. The following applies: HepG2.2.15 cell lysates, 3TC 20 μmol/l.
The subject of assay [2] is HBV DNA and RNA in HepG2.2.15 cells. The assay is described as follows: Southern and northern blot of intracellular HBV DNA and RNA in HepG2.2.15 cells. As to conditions: southern blot, 48 hours, 3TC 20 μmol/l. The assay is classed as cell-based, Hepatitis B virus. A digest of the protocol:
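HepG2.2.15 cells grown in DMEM with 10% FBS, penicillin and streptomycin at 37 °C, 5% CO2, then exposed to test compound; 3TC control at 20 μmol/l. Total RNA TRIzol-extracted, run on 1.5% formaldehyde agarose gel, HBV RNAs probed with the DIG probe also used for Southern blot; GAPDH DIG probe as internal control.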

Assay [3] has as its system HBV (pUC18-HBV1.3 hydrodynamic injection). Put plainly: Anti-HBV assay in an acute hepatitis B mouse model. It is filed as in vivo, BALB/c mice. As to conditions: acute hepatitis B mice, real-time PCR, n = 5; Tat-PNA-DR 5.05 mg/kg, 3TC 0.5 mg/kg. In general terms: In qPCR the cycle at which signal appears reflects the starting amount.

On to `Nc1ccn([C@@H]2CS[C@H](CO)O2)c(=O)n1` [3TC, lamivudine], for which the “intracellular HBV protein levels (HBsAg, HBV core protein, x protein, RT)” value in assay [1] is reported as “did not affect the expression of any HBV viral proteins”. Further, the “intracellular HBV DNA” value in assay [2] was “clearly inhibited the synthesis of HBV DNA”. The “average HBV DNA concentration in serum” value in assay [3] was 1.2 × 10^4 copies/ml.
